The structures appear in SMILES notation. In brackets after ≈: the same amount, converted by molar mass. Some results are limits rather than exact numbers.

The first assay concerns Mycobacterium tuberculosis. The assay can be described thus: Antimycobacterial activity against Mycobacterium tuberculosis H37Rv by radiorespirometric bioassay. In kind it is functional. The method in brief:
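Radiorespirometric bioassay giving MIC against strain H37Rv, run essentially per earlier reports; M. tuberculosis experiments usually completed in 10 days.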
One may read the MIC as the least concentration at which growth counts as inhibited. Higher therefore signals weaker potency. Take `C=C1C(=O)O[C@@H]2[C@@H]3[C@@H](CC[C@]34CO4)[C@]3(CC[C@@H]12)CO3`: the MIC worked out at 128 µg/mL (≈ 488 µM). On the same count and under the same terms, in the case of `C=C1CC[C@@H]2[C@H]1[C@H]1OC(=O)C(=C)[C@@H]1CC[C@]21CO1` [DEHYDROCOSTUS LACTONE,10ALPHA(14)EPOXIDE] it was 64 µg/mL (≈ 260 µM); in that of `C=C1CC[C@H]2C(=C)CC[C@H]3C(=C)C(=O)O[C@@H]3[C@@H]12` [DEHYDROCOSTUSLACTONE], 2 µg/mL (≈ 8.68 µM). Still for that read-out and setting: for `C=C1C(=O)O[C@H]2[C@H]1[C@@H](O)[C@H](OC(=O)/C(C)=C\C)C(C)=C1C(=O)C=C(C)[C@@]12O` [PUMILIN] the value was 128 µg/mL (≈ 342 µM).

`C=C1CC[C@H]2C(=C)CC[C@@]3(O)C(=C)C(=O)O[C@@H]3[C@@H]12` displayed an MIC greater than 128 µg/mL. The same measure, in the same setting: for `C=C1C(=O)O[C@@H]2[C@@H]3[C@@H](CC[C@]34CO4)C(=C)CC[C@@H]12` the value was 32 µg/mL (≈ 130 µM); for `C=C1CC[C@@H]2[C@H]1[C@H]1OC(=O)C(=C)[C@@H]1CC[C@@]21CO1` [DEHYDROCOSTUS LACTONE,10BETA(14)EPOXIDE], 32 µg/mL (≈ 130 µM). On the same count and under the same terms, for `C=C1C(=O)O[C@@H]2[C@@H]3[C@@H](CC[C@@]34CO4)[C@]3(CC[C@@H]12)CO3` the value was 64 µg/mL (≈ 244 µM); for `C=C1[C@@H]2[C@H]3OC(=O)C(=C)[C@@H]3CCC(=C)[C@@H]2C[C@H]1O` [ISOZALUZANIN C], greater than 128 µg/mL; for `C=C1C(=O)O[C@H]2[C@H]1CCC(C)=C1CC[C@@](C)(O)[C@@H]12` [MICHELIOLIDE], 50 µg/mL (≈ 201 µM). In turn, `C=C1C(=O)O[C@@H]2[C@@H]3[C@@H](CC[C@]34CO4)[C@@]3(CC[C@@H]12)CO3` gave an MIC of 128 µg/mL (≈ 488 µM).

Another assay concerns Mycobacterium avium. The assay can be described thus: Antimycobacterial activity against Mycobacterium avium by radiorespirometric bioassay. Type of assay: functional. The method in brief:
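MIC determined in a radiorespirometric bioassay run essentially per earlier reports; M. avium experiments usually completed within 5 days.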
Regarding `C=C1CC[C@H]2C(=C)CC[C@H]3C(=C)C(=O)O[C@@H]3[C@@H]12` [DEHYDROCOSTUSLACTONE], it took 16 µg/mL (≈ 69.5 µM) to inhibit growth (MIC). The same measure, in the same setting: in the case of `C=C1C(=O)O[C@H]2[C@H]1[C@@H](O)[C@H](OC(=O)/C(C)=C\C)C(C)=C1C(=O)C=C(C)[C@@]12O` [PUMILIN] it was 128 µg/mL (≈ 342 µM).

The record behind these values is ChEMBL document CHEMBL1150955, “Antimycobacterial activities of dehydrocostus lactone and its oxidation products” (1998).
